Measurements taken from ChEMBL document CHEMBL3611968, “Reengineered tricyclic anti-cancer agents” (Bioorg Med Chem, 2015).
Active and inactive are the calls of the source. The calls are words filed in the database; no cut-off is given here.

Legend:
[1] = Clearance in mouse at 1 mg/kg, iv; format: ADME, organism-based; conditions: in vivo
Homo sapiens [2] = species: Homo sapiens; experiment: Displacement of [3H]-D888 from L-type Ca2+ channel verapamil site (unknown origin) at […]
[3] = AUCinfinity in mouse at 100 mg/kg, ip administered through DMSO; format: ADME, organism-based; design: dose 100 mg/kg, time infinity, route intraperitoneal; conditions: in vivo
[4] = biological target: Sodium-dependent dopamine transporter (Homo sapiens) (UniProt Q01959); experiment: Displacement of [3H]-BTCP from dopamine transporter (unknown origin) at 1 to 10 mM
How it was run: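 Dopamine transporter antagonist radioligand binding used [3H]BTCP, tested at 0.1, 1.0 and 10 mM, as percent inhibition. Each value is the average of two independent determinations.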

Homo sapiens [5] = species: Homo sapiens; experiment: Displacement of [125-I]-apamin from SKCa channel (unknown origin) at 0.1 to 10 mM
[6] = Half life in mouse at 1 mg/kg, iv; format: ADME, organism-based; conditions: in vivo
[7] = AUClast in mouse at 25 mg/kg, ip; format: ADME, organism-based; conditions: in vivo
[8] = biological target: Histamine H1 receptor (Homo sapiens) (UniProt P35367); experiment: Displacement of [3H]-pyrilamine from histamine H1 receptor (unknown origin) at […]
[9] = Tmax in mouse at 25 mg/kg, ip; format: ADME, organism-based; conditions: in vivo
[10] = Bioavailability in mouse at 25 mg/kg, ip; format: ADME, organism-based; conditions: in vivo
[11] = Cmax in mouse at 100 mg/kg, po; format: ADME, organism-based; design: dose 100 mg/kg, route oral; conditions: in vivo
Homo sapiens [12] = species: Homo sapiens; experiment: Displacement of [3H]-diltiazem from L-type Ca2+ channel diltiazem site (unknown origin) at […]
[13] = Tmax in mouse at 100 mg/kg, ip administered through DMSO; format: ADME, organism-based; conditions: in vivo
[14] = Cmax in mouse at 25 mg/kg, ip; format: ADME, organism-based; design: dose 25 mg/kg, route intraperitoneal; conditions: in vivo
NCI-H1650 [15] = experiment: Cell cycle arrest in human NCI-H1650 cells assessed as accumulation at sub-G1 phase at 1 to 40 uM by propidium iodide staining-based flow cytometric analysis; format: functional
[16] = AUCinfinity in mouse at 25 mg/kg, ip; format: ADME, organism-based; design: dose 25 mg/kg, time infinity, route intraperitoneal; conditions: in vivo
[17] = Cmax in mouse at 100 mg/kg, ip administered through DMA/solutol/water; format: ADME, organism-based; design: dose 100 mg/kg, route intraperitoneal; conditions: in vivo
[18] = AUCinfinity in mouse at 100 mg/kg, po; format: ADME, organism-based; design: dose 100 mg/kg, route oral, time infinity; conditions: in vivo
NCI-H1650 [19] = experiment: Inhibition of ERK phosphorylation in human NCI-H1650 cells at 20 to 40 uM after 12 hrs by Western blot analysis; format: cell-based
[20] = biological target: Histamine H2 receptor (Homo sapiens) (UniProt P25021); experiment: Displacement of [125I]-APT from histamine H2 receptor (unknown origin) at […]
[21] = Cmax in mouse at 100 mg/kg, ip administered through DMSO; format: ADME, organism-based; design: dose 100 mg/kg, route intraperitoneal; conditions: in vivo
[22] = Tmax in mouse at 100 mg/kg, po; format: ADME, organism-based; conditions: in vivo
[23] = AUClast in mouse at 1 mg/kg, iv; format: ADME, organism-based; conditions: in vivo
[24] = biological target: Sodium-dependent noradrenaline transporter (Homo sapiens) (UniProt P23975); experiment: Displacement of [3H]-nisoxetine from norepinephrine transporter (unknown origin) at 1 to 10 mM
How it was run: (§1)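 Competitive antagonist radioligand binding at monoamine transporters. Serotonin transporter is labelled with [³H]imipramine and norepinephrine transporter with [³H]nisoxetine. The compound was tested at three concentrations, and binding is expressed as percent inhibition of specific radioligand binding. Each value is the mean of two independent determinations.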

[25] = Cmax in mouse at 25 mg/kg, po; format: ADME, organism-based; design: dose 25 mg/kg, route oral; conditions: in vivo
NCI-H1650 [26] = experiment: Cytotoxicity against human NCI-H1650 cells assessed as growth inhibition after 48 hrs by MTT assay; format: functional; conditions: NCI-H1650, 48 h
How it was run: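 H1650 cells were exposed to drug for 48 h at five concentrations bracketing 1–40 μM in 10 μM steps, with MTT read-out. GI50 is given only where the data form a sigmoidal dose response.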

[27] = biological target: Voltage-gated inwardly rectifying potassium channel KCNH2 (Homo sapiens, UniProt Q12809); experiment: Displacement of [3H]-astemizole from human ERG at […]
NCI-H1650 [28] = experiment: Induction of apoptosis in human NCI-H1650 cells by Annexin V staining; format: functional, cell-based
[29] = AUClast in mouse at 100 mg/kg, ip administered through DMSO; format: ADME, organism-based; conditions: in vivo
NCI-H1650 [30] = experiment: Induction of apoptosis in human NCI-H1650 cells by Annexin V staining in presence of pan caspase inhibition Z-VAD; format: functional, cell-based
[31] = biological target: Sodium-dependent serotonin transporter (Homo sapiens) (UniProt P31645); experiment: Displacement of [3H]-imipramine from serotonin transporter (unknown origin) at 0.1 to 10 mM relative to control; how it was run: as §1
[32] = AUCinfinity in mouse at 100 mg/kg, ip administered through DMA/solutol/water; format: ADME, organism-based; design: dose 100 mg/kg, route intraperitoneal, time infinity; conditions: in vivo
[33] = biological target: RAC-alpha serine/threonine-protein kinase (Homo sapiens) (UniProt P31749); experiment: Inhibition of AKT phosphorylation in human NCI-H1650 cells at 20 to 40 uM after 12 hrs by Western blot analysis; format: cell-based
[34] = AUClast in mouse at 100 mg/kg, po; format: ADME, organism-based; conditions: in vivo
[35] = Bioavailability in mouse at 100 mg/kg, ip administered through DMSO; format: ADME, organism-based; conditions: in vivo
[36] = Tmax in mouse at 100 mg/kg, ip administered through DMA/solutol/water; format: ADME, organism-based; conditions: in vivo
[37] = Oral bioavailability in mouse at 100 mg/kg; format: ADME, organism-based; conditions: in vivo
[38] = test system: Voltage-gated potassium channel; experiment: Displacement of [125-I]-dendrotoxin from Kv channel (unknown origin) at 0.1 to 10 mM; format: protein assay; conditions: human
NCI-H1650 [39] = experiment: Antitumor activity against human NCI-H1650 cells xenografted in BALB/c nu/nu mouse assessed as change in tumor volume at 100 mg/kg, ip administered every other day for 3 weeks (reference value: 3.46 +/- 0.95); format: functional
How it was run: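 H1650 tumours were grown in mice. The 100 mg/kg treated group (n = 9) was compared with vehicle controls (n = 7) on mean fold change in tumour volume, using Student's t test.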

[40] = Bioavailability in mouse at 100 mg/kg, ip administered through DMA/solutol/water; format: ADME, organism-based; conditions: in vivo
[41] = AUClast in mouse at 100 mg/kg, ip administered through DMA/solutol/water; format: ADME, organism-based; conditions: in vivo
[42] = Tmax in mouse at 25 mg/kg, po; format: ADME, organism-based; conditions: in vivo
[43] = biological target: T1, Muscarinic acetylcholine receptor M2 (Homo sapiens) (UniProt P08172); experiment: Displacement of [3H]-AF-DX384 from muscarinic acetylcholine M2 receptor (unknown origin) at […]
T1 sequence (whole entry): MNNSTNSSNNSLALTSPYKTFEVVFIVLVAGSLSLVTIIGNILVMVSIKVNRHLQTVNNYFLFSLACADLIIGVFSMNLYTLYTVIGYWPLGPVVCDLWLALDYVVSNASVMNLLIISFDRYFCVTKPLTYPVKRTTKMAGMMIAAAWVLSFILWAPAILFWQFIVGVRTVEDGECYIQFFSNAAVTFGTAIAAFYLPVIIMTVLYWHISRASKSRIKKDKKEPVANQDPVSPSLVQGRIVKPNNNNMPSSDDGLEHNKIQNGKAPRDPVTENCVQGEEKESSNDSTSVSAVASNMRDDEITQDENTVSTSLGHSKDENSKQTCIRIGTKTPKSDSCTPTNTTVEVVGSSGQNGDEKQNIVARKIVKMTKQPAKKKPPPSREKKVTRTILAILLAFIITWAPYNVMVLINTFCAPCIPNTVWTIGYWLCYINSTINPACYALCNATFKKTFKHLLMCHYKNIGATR

[44] = AUCinfinity in mouse at 1 mg/kg, iv; format: ADME, organism-based; design: dose 1 mg/kg, time infinity, route intravenous; conditions: in vivo
[45] = AUClast in mouse at 25 mg/kg, po; format: ADME, organism-based; conditions: in vivo
[46] = Volume of distribution at steady state in mouse at 1 mg/kg, iv; format: ADME, organism-based; conditions: in vivo, read-out: Vdss
[47] = biological target: Sodium channel protein type 5 subunit alpha (Homo sapiens, UniProt Q14524); experiment: Inhibition of Nav1.5 channel (unknown origin) expressed in HEK293 cells at […] by patch clamp assay; format: cell-based
[48] = Oral bioavailability in mouse at 25 mg/kg; format: ADME, organism-based; conditions: in vivo
Homo sapiens [49] = species: Homo sapiens; experiment: Displacement of [3H]-glibencamide from K (ATP) channel (unknown origin) at […]
[50] = AUCinfinity in mouse at 25 mg/kg, po; format: ADME, organism-based; design: dose 25 mg/kg, route oral, time infinity; conditions: in vivo
Homo sapiens [51] = species: Homo sapiens; experiment: Displacement of [3H]-nitrendipine from L-type Ca2+ channel dihydropyridine site (unknown origin) at […]

Histamine H2 receptor (Homo sapiens), sequence (P25021 whole entry): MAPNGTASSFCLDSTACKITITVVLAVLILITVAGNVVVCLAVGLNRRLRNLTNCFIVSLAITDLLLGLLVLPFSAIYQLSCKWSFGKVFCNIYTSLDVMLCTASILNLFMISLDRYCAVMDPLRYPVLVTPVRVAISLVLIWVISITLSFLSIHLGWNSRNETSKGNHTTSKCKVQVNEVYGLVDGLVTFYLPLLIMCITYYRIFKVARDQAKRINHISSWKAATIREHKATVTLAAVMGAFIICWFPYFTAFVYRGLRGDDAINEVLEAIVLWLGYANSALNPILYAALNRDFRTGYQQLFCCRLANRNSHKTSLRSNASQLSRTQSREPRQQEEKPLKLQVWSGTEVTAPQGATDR
Sodium-dependent dopamine transporter (Homo sapiens), sequence (Q01959 whole entry): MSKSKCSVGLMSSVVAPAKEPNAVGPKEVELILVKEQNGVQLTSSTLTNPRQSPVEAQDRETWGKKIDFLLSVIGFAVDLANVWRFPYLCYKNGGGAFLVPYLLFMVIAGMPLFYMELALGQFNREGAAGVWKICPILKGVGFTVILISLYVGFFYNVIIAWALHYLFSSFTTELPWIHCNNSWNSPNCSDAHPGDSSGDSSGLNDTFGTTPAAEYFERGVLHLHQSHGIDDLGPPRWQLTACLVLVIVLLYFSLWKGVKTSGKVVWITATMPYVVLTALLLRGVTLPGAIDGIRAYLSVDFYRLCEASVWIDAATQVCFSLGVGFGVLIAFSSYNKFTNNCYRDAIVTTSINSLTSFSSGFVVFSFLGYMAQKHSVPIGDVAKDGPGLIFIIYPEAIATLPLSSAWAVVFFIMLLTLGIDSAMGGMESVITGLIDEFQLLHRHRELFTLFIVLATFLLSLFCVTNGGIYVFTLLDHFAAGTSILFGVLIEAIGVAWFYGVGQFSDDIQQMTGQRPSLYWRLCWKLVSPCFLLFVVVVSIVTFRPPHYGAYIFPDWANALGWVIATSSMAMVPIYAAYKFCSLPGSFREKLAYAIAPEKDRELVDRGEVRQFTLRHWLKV
Sodium-dependent noradrenaline transporter (Homo sapiens), sequence (P23975 whole entry): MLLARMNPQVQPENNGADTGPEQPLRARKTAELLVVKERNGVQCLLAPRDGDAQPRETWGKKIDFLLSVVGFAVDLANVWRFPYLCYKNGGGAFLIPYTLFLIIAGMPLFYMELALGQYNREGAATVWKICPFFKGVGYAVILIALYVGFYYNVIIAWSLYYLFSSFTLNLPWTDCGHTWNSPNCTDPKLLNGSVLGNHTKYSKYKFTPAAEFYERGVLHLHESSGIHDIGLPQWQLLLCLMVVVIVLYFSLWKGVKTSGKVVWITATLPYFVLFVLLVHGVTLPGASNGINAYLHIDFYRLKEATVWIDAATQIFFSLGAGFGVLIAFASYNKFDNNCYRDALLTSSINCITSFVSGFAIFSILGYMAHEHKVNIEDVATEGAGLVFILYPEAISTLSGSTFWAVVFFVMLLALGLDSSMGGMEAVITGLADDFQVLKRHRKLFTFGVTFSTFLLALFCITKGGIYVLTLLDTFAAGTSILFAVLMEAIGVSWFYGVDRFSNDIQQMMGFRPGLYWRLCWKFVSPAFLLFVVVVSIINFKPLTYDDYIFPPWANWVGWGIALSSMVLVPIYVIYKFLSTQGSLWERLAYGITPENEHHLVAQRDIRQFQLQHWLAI
Sodium channel protein type 5 subunit alpha, sequence (Q14524 whole entry): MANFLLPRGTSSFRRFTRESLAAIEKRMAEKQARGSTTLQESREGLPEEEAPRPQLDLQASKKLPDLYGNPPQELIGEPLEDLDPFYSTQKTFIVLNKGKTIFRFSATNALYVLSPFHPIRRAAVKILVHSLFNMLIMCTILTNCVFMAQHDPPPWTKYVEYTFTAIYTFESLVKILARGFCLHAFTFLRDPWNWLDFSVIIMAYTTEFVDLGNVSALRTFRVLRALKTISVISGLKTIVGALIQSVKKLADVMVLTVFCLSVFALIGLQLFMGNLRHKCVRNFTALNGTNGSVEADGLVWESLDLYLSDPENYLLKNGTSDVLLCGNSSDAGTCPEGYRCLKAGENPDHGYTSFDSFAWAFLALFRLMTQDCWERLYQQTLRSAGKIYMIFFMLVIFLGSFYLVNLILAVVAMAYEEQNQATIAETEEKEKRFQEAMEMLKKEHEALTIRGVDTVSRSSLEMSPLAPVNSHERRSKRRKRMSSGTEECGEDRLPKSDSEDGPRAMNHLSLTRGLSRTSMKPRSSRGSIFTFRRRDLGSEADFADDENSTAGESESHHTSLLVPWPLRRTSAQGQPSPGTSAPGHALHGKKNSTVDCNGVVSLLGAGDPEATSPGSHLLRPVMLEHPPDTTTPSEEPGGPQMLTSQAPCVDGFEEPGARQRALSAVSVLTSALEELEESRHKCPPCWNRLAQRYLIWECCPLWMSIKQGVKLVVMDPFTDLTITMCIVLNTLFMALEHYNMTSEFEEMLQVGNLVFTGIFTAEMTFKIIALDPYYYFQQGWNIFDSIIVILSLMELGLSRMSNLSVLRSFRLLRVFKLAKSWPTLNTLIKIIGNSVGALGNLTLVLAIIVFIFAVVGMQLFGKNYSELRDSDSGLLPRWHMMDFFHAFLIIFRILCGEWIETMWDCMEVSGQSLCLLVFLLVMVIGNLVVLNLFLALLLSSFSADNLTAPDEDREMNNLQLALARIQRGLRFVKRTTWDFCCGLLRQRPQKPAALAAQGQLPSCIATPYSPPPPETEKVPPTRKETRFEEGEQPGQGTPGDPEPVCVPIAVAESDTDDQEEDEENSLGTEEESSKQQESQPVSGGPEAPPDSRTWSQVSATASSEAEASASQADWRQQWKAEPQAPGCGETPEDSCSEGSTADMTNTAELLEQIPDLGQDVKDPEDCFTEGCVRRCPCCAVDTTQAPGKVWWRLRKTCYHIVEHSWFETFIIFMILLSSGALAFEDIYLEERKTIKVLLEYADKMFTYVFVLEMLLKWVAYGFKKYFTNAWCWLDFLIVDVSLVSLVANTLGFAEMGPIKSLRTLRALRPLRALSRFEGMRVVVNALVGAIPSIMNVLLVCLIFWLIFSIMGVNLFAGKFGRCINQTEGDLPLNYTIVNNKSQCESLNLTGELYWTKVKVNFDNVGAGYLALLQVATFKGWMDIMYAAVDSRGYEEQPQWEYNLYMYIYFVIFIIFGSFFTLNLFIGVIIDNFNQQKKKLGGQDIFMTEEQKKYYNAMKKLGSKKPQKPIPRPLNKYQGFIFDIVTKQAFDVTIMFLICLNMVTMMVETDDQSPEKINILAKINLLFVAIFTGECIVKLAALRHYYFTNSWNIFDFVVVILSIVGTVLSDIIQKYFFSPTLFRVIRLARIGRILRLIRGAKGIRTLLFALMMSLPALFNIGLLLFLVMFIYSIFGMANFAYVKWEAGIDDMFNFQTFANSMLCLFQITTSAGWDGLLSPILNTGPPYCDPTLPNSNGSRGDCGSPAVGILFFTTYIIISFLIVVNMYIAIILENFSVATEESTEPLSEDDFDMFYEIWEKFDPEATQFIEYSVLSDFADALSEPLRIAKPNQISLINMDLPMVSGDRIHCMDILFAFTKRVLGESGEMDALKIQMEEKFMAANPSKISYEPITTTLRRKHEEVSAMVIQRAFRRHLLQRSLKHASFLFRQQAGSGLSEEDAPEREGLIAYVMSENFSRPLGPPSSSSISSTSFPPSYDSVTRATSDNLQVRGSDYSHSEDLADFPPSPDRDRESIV
Histamine H1 receptor (Homo sapiens), sequence (P35367 whole entry): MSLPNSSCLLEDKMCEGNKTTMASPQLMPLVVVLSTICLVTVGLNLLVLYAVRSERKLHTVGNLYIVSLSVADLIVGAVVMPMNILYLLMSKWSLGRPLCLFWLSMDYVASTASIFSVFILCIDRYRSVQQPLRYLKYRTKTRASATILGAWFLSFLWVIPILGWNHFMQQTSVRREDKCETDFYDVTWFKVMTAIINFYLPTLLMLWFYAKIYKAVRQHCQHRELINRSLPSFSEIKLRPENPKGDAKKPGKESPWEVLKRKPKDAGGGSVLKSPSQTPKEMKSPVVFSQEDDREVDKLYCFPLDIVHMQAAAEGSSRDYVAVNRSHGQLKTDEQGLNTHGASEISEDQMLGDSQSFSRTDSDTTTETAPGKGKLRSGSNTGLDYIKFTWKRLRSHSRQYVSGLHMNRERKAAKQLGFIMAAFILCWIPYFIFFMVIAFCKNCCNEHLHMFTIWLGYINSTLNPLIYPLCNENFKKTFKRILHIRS
RAC-alpha serine/threonine-protein kinase (Homo sapiens), sequence (P31749 whole entry): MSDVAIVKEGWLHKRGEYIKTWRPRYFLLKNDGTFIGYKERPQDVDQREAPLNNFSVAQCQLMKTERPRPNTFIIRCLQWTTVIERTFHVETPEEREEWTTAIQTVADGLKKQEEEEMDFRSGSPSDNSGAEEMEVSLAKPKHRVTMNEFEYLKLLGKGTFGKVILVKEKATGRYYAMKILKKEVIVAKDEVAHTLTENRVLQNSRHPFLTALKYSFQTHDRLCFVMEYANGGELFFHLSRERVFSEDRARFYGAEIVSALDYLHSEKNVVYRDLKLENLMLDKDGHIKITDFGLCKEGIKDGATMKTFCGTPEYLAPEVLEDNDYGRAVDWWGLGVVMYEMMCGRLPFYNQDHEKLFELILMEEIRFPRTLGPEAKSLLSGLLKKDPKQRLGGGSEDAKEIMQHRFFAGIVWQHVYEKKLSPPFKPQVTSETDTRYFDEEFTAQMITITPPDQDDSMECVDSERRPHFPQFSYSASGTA

SMILES: O=S(=O)(NCCCN1c2ccccc2CCc2ccc(Cl)cc21)c1ccc(OC(F)(F)F)cc1
- clearance [1]: 42 mL/min/kg
- inhibition (Homo sapiens [2]): inactive
- AUC(0-inf) [3]: 40700 ng·h/mL
- inhibition [4]: Active
- inhibition (Homo sapiens [5]): inactive
- half-life [6]: 36.6 min
- AUC(0-t) [7]: 3570 ng·h/mL
- inhibition [8]: inactive
- Tmax [9]: 1 h
- bioavailability [10]: 38%
- Cmax [11]: 1940 ng/mL
- inhibition (Homo sapiens [12]): inactive
- Tmax [13]: 4 h
- Cmax [14]: 754 ng/mL
- Activity (NCI-H1650 [15]): Active
- AUC(0-inf) [16]: 3680 ng·h/mL
- Cmax [17]: 2350 ng/mL
- AUC(0-inf) [18]: 7210 ng·h/mL
- inhibition (NCI-H1650 [19]): Active
- inhibition [20]: inactive
- Cmax [21]: 3100 ng/mL
- Tmax [22]: 2 h
- AUC(0-t) [23]: 375 ng·h/mL
- inhibition [24]: Active
- Cmax [25]: 476 ng/mL
- GI50 (NCI-H1650 [26]): 12.6 µM
- inhibition (INH) [27]: Not Active
- Activity (NCI-H1650 [28]): Active
- AUC(0-t) [29]: 38800 ng·h/mL
- Activity (NCI-H1650 [30]): inactive
- inhibition [31]: < 5%
- AUC(0-inf) [32]: 14100 ng·h/mL
- inhibition [33]: Active
- AUC(0-t) [34]: 6790 ng·h/mL
- bioavailability [35]: 100%
- Tmax [36]: 2 h
- bioavailability [37]: 18%
- inhibition (INH) [38]: Not Active
- fold change (FC) (NCI-H1650 [39]): 1.49
- bioavailability [40]: 34%
- AUC(0-t) [41]: 12800 ng·h/mL
- Tmax [42]: 1 h
- inhibition [43]: inactive
- AUC(0-inf) [44]: 399 ng·h/mL
- AUC(0-t) [45]: 1380 ng·h/mL
- Vd [46]: 1.31 L/kg
- inhibition (INH) [47]: Not Active
- bioavailability [48]: 15%
- inhibition (Homo sapiens [49]): inactive
- AUC(0-inf) [50]: 1430 ng·h/mL
- inhibition (Homo sapiens [51]): inactive
